CSN inh – inhibitors of CSN-mediated cullin deneddylation, primary screen, biochemical, fluorescence polarization, uHTS; COP9 signalosome complex subunit 5 (Homo sapiens), Q92905; Purified CSN, SCF-Nedd8-OG deneddylation; inhibition, % at 12.5 µM; hit rate 0.38% among 360,000;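 active means pattern-corrected inhibition above about 35%, with an unprinted fluorescence ratio check between 0.5 and 1.5, limit read from the data, passing the limit was not always enough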;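 further: 0% = enzyme with substrate and 100% = substrate without enzyme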
Target sequence (Q92905 whole entry, looked up, one chain of several): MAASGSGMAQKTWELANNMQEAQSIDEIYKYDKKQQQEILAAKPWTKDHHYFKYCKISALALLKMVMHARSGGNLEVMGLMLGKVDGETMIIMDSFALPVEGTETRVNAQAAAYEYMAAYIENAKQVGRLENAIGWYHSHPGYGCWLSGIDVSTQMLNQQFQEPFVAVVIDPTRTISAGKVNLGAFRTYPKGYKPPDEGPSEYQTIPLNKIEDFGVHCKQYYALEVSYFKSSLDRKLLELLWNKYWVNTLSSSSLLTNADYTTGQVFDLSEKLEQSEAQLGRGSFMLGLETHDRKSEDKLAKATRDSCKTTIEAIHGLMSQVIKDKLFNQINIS
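Material: human Csn5 produced in HEK293T cells; Input: enzyme 0.24 nM; Reagent: SCFSkp2-Nedd8OG substrate at 10 nM final; Dosing: 12.5 µM compound; Incubation: 90 min reaction at room temperature; Detection: fluorescence polarization of the substrate; Evaluation: % inhibition of substrate cleavage by Csn5; Control set: substrate-only high control, full reaction low control.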
IDE act – human IDE activators in live cells, primary screen, fluorescence polarization, HEK cells, FAbeta-B substrate; FAbeta-B cleavage; 0% vehicle, 100% cell-free pure enzyme wells; activation, % at 5.96 µM; hit rate 0.073% among 340,000; AID 493087, 2011;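 active means activation above the mean of all tested compounds plus 3 SD, set per screening campaign, cut at about 17% in these data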
IDE inh – human IDE inhibitors in live cells, primary screen, fluorescence polarization, HEK cells, FAbetaB substrate; AID 434962, 2010; FAbetaB cleavage; hit rate 0.41% among 320,000; Insulin-degrading enzyme (Homo sapiens), P14735; inhibition, % at 5.59 µM;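 active means percent inhibition above the average of all tested compounds plus 3 SD, set per screening campaign, cut at about 16% in these data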;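 further: IDE supplied by intact live HEK cells; FP after avidin binding of uncleaved biotin substrate so inhibition keeps polarization high; 0% = DMSO wells and 100% = 60 µM reference IDE inhibitor Ii1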
HNF4A DNA FP – change in binding of human HNF4A to DNA, primary screen, biochemical, fluorescence polarization, FITC-DNA | Hepatocyte nuclear factor 4-alpha (Homo sapiens), P41235 | 1 h | activity change, % at 10 µM | hit rate 0.3% among 360,000; in the data active means activity change above about 30%, passing the limit was not always enough
TPT1 inhibitor – Candida albicans TPT1 enzyme inhibitors, primary screen, biochemical, fluorescence polarization | recombinant caTPT1, FP RNA substrate dephosphorylation | tRNA 2'-phosphotransferase TPT1 (Candida albicans SC5314) | AID 1962, 2009 | hit rate 0.81% among 300,000 | inhibition, % at 5 µM;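 active means inhibition above the mean of all tested compounds plus 3 SD, set per screening campaign, cut at about 24% in these data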;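 further: plate controls were DMSO alone for no effect and ferristatin control at 100 nM for full effect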
IDE inh confirm – human IDE inhibitors in live cells, confirmation, fluorescence polarization, HEK cells, FAbetaB substrate; shares compounds with IDE inh; FAbetaB cleavage; inhibition, % at 5.59 µM; hit rate 51% among 1,200; AID 435028, 2010;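 active means mean inhibition across triplicate wells above the cutoff set by the earlier primary insulin-degrading enzyme screen, cut at about 16% in these data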;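 further: 0% = DMSO wells and 100% = 60 µM reference IDE inhibitor Ii1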
HEK cytotox – cytotoxicity in HEK cells, cytotoxicity control for IDE inhibitor project, cell-based, luminescence. shares compounds with IDE inh. HEK293 cytotoxicity, ATP luminescence. inhibition, % at 5.59 µM. hit rate 28% among 1,200; in the data active means inhibition above about 22%;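 further: 0% = vehicle wells and 100% = reference cytotoxic drug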
IDE FP artifact – fluorescent or optically active artefacts, dose response, artefact control for IDE inhibitor project, biochemical, fluorescence polarization; shares compounds with IDE inh; 30 tested, under 10 active; FP counterscreen for fluorescent artifacts, IDE probe project; IC50, µM; call rule not given here
Starred values were filed as active, the others as inactive; · = not tested or not shown. This is a sample that favours compounds with a hit; in the whole collection about 1.4% have one here.

SMILES | CSN inh | IDE act | IDE inh | HNF4A DNA FP | TPT1 inhibitor | IDE inh confirm | HEK cytotox | others
COc1cccc(Cl)c1NC(=O)N1CCN(c2cc(C)nc3ccccc23)CC1 | -3 | -33 | 28* | 0 | 0 | 22* | 23*
Cc1sc2ncnc(SCC(=O)NC(=O)c3cccn3C)c2c1C | -1 | -11 | 19* | 3 | 2 | 2 | 18
COc1ccc(Cl)cc1C(=O)NCC(=O)OCc1ccccc1 | -2 | -12 | 20* | 0 | 4 | 10 | 9
Fc1cccc(Cc2c(-c3ccco3)nc3ccc(Cl)cn23)c1 | 15 | · | · | 11 | · | · | ·
CC(C)(C)NC(=O)C(c1ccccc1F)n1c(=O)c(-c2ccccc2)nc2ccccc21 (stereo not drawn) | -3 | · | · | -3 | · | · | ·
CC(C)CN1C(=O)CSCC1(C)C(=O)NC(C)C (stereo not drawn) | -4 | · | · | 4 | · | · | ·
O=C(NCCC1CCCCN1S(=O)(=O)c1ccc(F)cc1)C(=O)Nc1ccccc1 (stereo not drawn) | 5 | 2 | 3 | -2 | -2 | · | ·
COc1cc(CN2CCNC(=O)C2CC(=O)N(C)CCN2CCOCC2)cc(OC)c1 (stereo not drawn) | 0 | -3 | · | 1 | · | · | ·
NC(=O)CSc1nc2ccccc2c(=O)n1-c1ccccc1 | -5 | 5 | -4 | 3 | 3 | · | ·
Cc1ccc(/C=N\NC(=O)/C(=C\Nc2nccc(C)n2)NC(=O)c2ccccc2)cc1 | -5 | -47 | 26* | 0 | 0 | 31* | 10
Cc1ccc(-c2cc(C(=O)Nc3ccc(S(=O)(=O)Nc4ncccn4)cc3)[nH]n2)c(O)c1C | 3 | -26 | 31* | -5 | 2 | 20* | 10
CC(=O)NC(c1ccco1)c1cc(Cl)c2ccccc2c1O (stereo not drawn) | 0 | -7 | 36* | -1 | · | 11 | 6
CCOc1ccccc1-n1c(SCC(=O)N2CCCc3ccccc32)nnc1-c1cccnc1 | 2 | -38 | 33* | 5 | -1 | 17* | 16
O=c1c(O)c(-c2cccs2)oc2ccc(Cl)cc12 | 7 | 24* | 70* | -23 | -5 | 26* | 9
Cc1ccc(Cl)cc1-c1cc(C(=O)NCc2cc(C(F)(F)F)cc(C(F)(F)F)c2)[nH]n1 | 1 | · | · | -1 | · | · | ·
O=C(CSc1nnc(-c2cccc(Cl)c2)n1Cc1ccco1)Nc1ccccc1C(F)(F)F | · | · | · | · | · | · | · | IDE FP artifact=>55
CC1(C)CC(=O)C2=C(C1)N(c1ccccc1)C(=O)C2(O)C(F)(F)F (stereo not drawn) | 5 | 3 | 16* | 2 | -3 | 2 | 7
CC(=O)N1CCN(c2ccc(C(N)=O)cc2[N+](=O)[O-])CC1 | 2 | 10 | 2 | 3 | 0 | · | ·
CCOC(=O)[C@]12CCCC=C1N(Cc1ccco1)C(=O)[C@H](CC(=O)NCCc1ccccc1OC)C2 | 5 | · | · | 4 | · | · | ·
CCN(CC)C(=O)COc1c(-c2ccco2)oc2ccccc2c1=O | 4 | 2 | -2 | -1 | 4 | · | ·
CCc1c(C#N)c(SCc2c(C)noc2C)nc2c1C(=O)CC(C)(C)C2 | -1 | -12 | 18* | -3 | 1 | 1 | 32*
Cc1cc(N/N=C/c2ccc(F)cc2)nc(-n2nc(C)cc2C)n1 | -2 | · | 11 | 4 | -1 | · | ·
O=C(N/N=C/c1ccc(O)cc1O)c1ccc(CN2C(=O)c3cccc4cccc2c34)cc1 | -2 | -27 | 26* | -6 | 2 | 10 | 98*
Cc1cc[n+](C(C)C(=O)c2ccc(-c3ccccc3)cc2)cc1 (stereo not drawn) | 6 | -16 | 21* | 2 | 2 | 8 | 77*
O=C(c1ccccc1)c1ccc(O)cc1O | -78 | -26 | 19* | -105 | -20 | 40* | 5
SMILES | CSN inh | IDE act | IDE inh | HNF4A DNA FP | TPT1 inhibitor | IDE inh confirm | HEK cytotox | others
Cc1cccc(C)c1N1CCN(c2cc(Cl)nc(N)n2)CC1 | 5 | -8 | 18* | -4 | -2 | 4 | 14
COc1cc(/C=C2/SC(=S)N(CC(=O)O)C2=O)ccc1OC(=O)c1ccco1 | 10 | -19 | 26* | 29 | 5 | 90* | 9
O=C(Cc1ccc(NC(=O)C2CCN(C(=O)C3CCCC3)CC2)cc1)Nc1cccc(C(=O)N2CCCCC2)c1 | 0 | 0 | · | -1 | · | · | ·
COc1ccc(CCNC(=O)COC(=O)c2ccc(F)c(S(=O)(=O)N3CCOCC3)c2)cc1 | 0 | 3 | -3 | 7 | · | · | ·
Clc1cccc(-c2nnc(SCc3nc4ccccc4[nH]3)n2Cc2ccco2)c1 | 1 | -39 | 71* | 6 | -2 | 50* | 12 | IDE FP artifact=>55
C[C@H](CO)N1C[C@H](C)[C@@H](CN(C)Cc2ccc(Oc3ccccc3)cc2)Oc2c(NC(=O)c3ccncc3)cccc2C1=O | -2 | -14 | 24* | 2 | · | 7 | 24*
O=C(Nc1cccc(C(F)(F)F)c1)c1csc(Cc2cccc(C(F)(F)F)c2)n1 | · | · | · | · | · | · | · | IDE FP artifact=>55
CC(C(=O)NCCN1C(=O)S/C(=C\c2cccnc2)C1=O)N1C(=O)c2ccccc2C1=O (stereo not drawn) | -1 | 5 | 4 | 2 | -1 | · | ·
COc1cc(/C=C2\SC(=S)N(NS(=O)(=O)c3ccc(C)cc3)C2=O)cc(OC)c1OC | 1 | 0 | 0 | -2 | 2 | · | ·
Cc1nn(CC(=O)c2ccccc2Cl)c(C)c1[N+](=O)[O-] | 0 | 5 | 5 | 5 | 0 | · | ·
Clc1cccc(-c2nnc(SCc3nc4ccccc4[nH]3)n2-c2ccccc2)c1 | · | · | · | · | · | · | · | IDE FP artifact=>55
O=C(C(=O)N1CCN(c2ccccc2)CC1)c1ccccc1 | 1 | · | · | 3 | · | · | ·
CC1CCN(C(=O)CSc2nc(C(C)C)nc3c2c(=O)n(C)c(=O)n3C)CC1 | 4 | -2 | 7 | 1 | -1 | · | ·
CCOc1ccc(NC(=O)NC2CCS(=O)(=O)C2)cc1 (stereo not drawn) | 2 | 5 | 0 | 0 | 0 | · | ·
COc1ccc2nc(NC(=O)CN(c3ccc(C)cc3)S(=O)(=O)c3c(C)nn(C)c3C)sc2c1 | 1 | -1 | 16* | -1 | 1 | 5 | 15
CN(Cc1ccc2c(c1)CCCN2C)C(=O)[C@H]1O[C@@H](n2cnc3c(N)ncnc32)[C@H](O)[C@@H]1O | -2 | · | · | -1 | · | · | ·
COc1ccc(S(=O)(=O)N(C)C[C@H]2OCc3cn(nn3)CCCC(=O)N([C@@H](C)CO)C[C@@H]2C)cc1 | -1 | · | · | 2 | · | · | ·
